Bioassay records deposited in PubChem BioAssay by several laboratories.
D1 allo mod = D1 dopamine receptor (human) allosteric modulation. P21728. HEK293 D1, CRE-luciferase, dopamine EC30 potentiation; actives deviate in either direction. B-score at 10 µM. 5.9% of 58,000 active;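 active = luminescence count or its row- and column-corrected plate score outside the 99.7% band of the plate's sample wells, on either side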
RORA act = activates the human nuclear receptor RORA; P35398; CHO-K1 Gal4-RORA LBD luciferase reporter, luminescence; percent increase over mock-subtracted basal signal; activation, % at 10 µM; 1.5% of 65,000 active;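 active = activation above the mean of all tested compounds plus 3 SD, cut at about 49% in these data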
Target sequence (P35398 whole entry, looked up, the tested form may be a part): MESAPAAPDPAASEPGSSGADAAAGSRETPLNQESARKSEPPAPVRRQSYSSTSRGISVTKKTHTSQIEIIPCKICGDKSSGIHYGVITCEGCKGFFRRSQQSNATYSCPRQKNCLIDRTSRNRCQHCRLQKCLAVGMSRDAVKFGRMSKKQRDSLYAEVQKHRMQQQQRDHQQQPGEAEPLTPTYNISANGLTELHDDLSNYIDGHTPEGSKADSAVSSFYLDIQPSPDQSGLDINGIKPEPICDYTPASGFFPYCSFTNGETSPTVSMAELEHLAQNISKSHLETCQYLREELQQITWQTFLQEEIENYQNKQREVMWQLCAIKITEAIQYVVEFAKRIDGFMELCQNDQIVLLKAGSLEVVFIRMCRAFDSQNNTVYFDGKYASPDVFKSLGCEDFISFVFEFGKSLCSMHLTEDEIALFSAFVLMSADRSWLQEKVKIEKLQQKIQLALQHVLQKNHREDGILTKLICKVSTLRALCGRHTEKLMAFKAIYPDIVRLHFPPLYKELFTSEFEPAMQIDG
M1 ag = M1 muscarinic receptor agonism. B-score at 10 µM. CHO-M1 cells, Fluo-4 calcium fluorescence, agonist mode; hits give high values. 3% of 64,000 active;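 active = fluorescence rise, raw or as B-score row- and column-corrected plate score, outside the 99.7% band of its plate's samples, either direction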
HePTP inhibitor = inhibitors of human HePTP phosphatase; P35236; recombinant HePTP phosphatase activity, OD absorbance; AID 521; 0.64% of 110,000 active; inhibition, % at 20 µM; in the data active = inhibition above about 50%
SF1 activator = activators of human nuclear receptor SF-1; CHO-K1 Gal4-SF-1 LBD luciferase reporter; % increase over DMSO SF-1-specific signal; activation, % at 10 µM; Q13285; 1.9% of 65,000 active;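 active = activation above the mean activation of all tested compounds plus 3 SD, cut at about 50% in these data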
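Material: CHO-K1 cells with Gal4–hSF-1 LBD chimera plus Gal4-driven luciferase / Input: 4,000 CHO-K1 cells per well / Incubation: compound exposure 20 h at 37 °C / Signal: luminescence read 15 min after SteadyLite luciferase reagent, after room-temperature equilibration / Read-out: percent activation versus DMSO / Benchmarks: DMSO negative control and −SF1 background wells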
M1 antagonist = M1 muscarinic receptor (rat) antagonism. 3.4% of 64,000 active. B-score at 10 µM. P08482. AID 628. CHO-M1 cells, Fluo-4 calcium, ACh EC80 antagonist mode; hits give low values;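 active = calcium fluorescence response, raw or row-and-column corrected B-score, differing from the plate sample mean either way at a set confidence level, mostly lower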
D1 PAM confirm = D1 receptor (human) allosteric modulation, confirmed; shares compounds with D1 allo mod; HEK293 D1 CRE-luciferase, dopamine EC30 potentiation; hits give high values; luminescence at 10 µM; 88% of 2,200 active; AID 642;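 active = luminescence in either of two replicates above the same-plate mean plus 3 SD of the low-dose dopamine control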
D1 ag no DA = D1 (human) signaling in absence of dopamine | shares compounds with D1 allo mod | luminescence at 10 µM | 0.8% of 1,900 active | HEK293 D1 CRE-luciferase, luminescence, no dopamine; hits give high values | AID 646; in the data active = luminescence above about 3900
Isoprot counter = alters isoproterenol CRE-luciferase response in HEK293 cells | shares compounds with D1 allo mod | HEK293 D1 CRE-luciferase, isoproterenol EC30 counter-screen | calls only at 10 µM | 63% of 2,200 active;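 active = luminescence in either replicate above plate mean of wells with a partly effective reference agonist dose plus 3 SD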;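 note: isoproterenol raises cAMP through native beta-adrenoceptor Gs so signal bypasses D1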
Hits are given with their value; – = inactive; · = not tested or not shown; + = active, no number. This is a sample that favours compounds with a hit; in the whole collection about 8.2% have one here.

SMILES | D1 allo mod | RORA act | M1 ag | HePTP inhibitor | SF1 activator | M1 antagonist | D1 PAM confirm | D1 ag no DA | Isoprot counter
COCCNC(=O)C(C#N)c1nc2ccccc2nc1N1CCCCCC1 (stereo not drawn) | – | – | – | – | – | – | · | · | ·
N#CC1=C(N)Oc2n[nH]c(-c3ccccc3)c2C1c1cccnc1 (stereo not drawn) | – | – | – | – | – | – | · | · | ·
COc1ccc(-c2ccc(SCC(=O)NCc3ccco3)nn2)cc1OC | 15 | – | – | – | – | – | 17224 | · | +
CCc1ccc(C2C(C#N)=C(N)SC(N)=C2C#N)s1 | 7.3 | – | – | – | – | – | 8708 | – | +
Cc1ccc(C(=O)CN2CCC(NC(=O)C3CCCCC3)CC2)cc1 | – | – | – | – | – | – | · | · | ·
Cc1cccc(C(=O)N2CCN(c3cc(C)c(C#N)c4nc5ccccc5n34)CC2)c1 | · | · | · | – | · | · | · | · | ·
Cc1cc(=O)oc2c1ccc1oc(/C(=N/O)c3ccccc3)c(C)c12 | 5.2 | – | – | – | – | – | 7656 | – | +
Cc1ccc(Cn2c(CN(C)Cc3ccccc3)nc3c2c(=O)n(C)c(=O)n3C)cc1 | 4.93 | – | – | – | – | – | 8728 | – | +
CCc1ccc(NC(=O)Cn2c(=O)oc3cc(S(=O)(=O)N4CCOCC4)ccc32)cc1 | – | – | – | – | – | – | · | · | ·
CCOC(=O)c1cc2c(=O)n3ccccc3nc2n(CCCOC)c1=NC(=O)C(C)(C)C | 4.79 | – | – | – | – | – | 7076 | – | –
COC(=O)c1cc(NC2c3ncccc3C(=O)N2Cc2ccccc2)cc(C(=O)OC)c1 (stereo not drawn) | 19 | – | – | – | – | – | 20824 | – | +
CCOc1ccc(-c2noc(CCC(N)=O)n2)cc1OCC | 11 | – | · | – | – | · | 16532 | – | +
CCOc1ccc(C2CC(c3cccc(Cl)c3)n3nc(N)nc3N2)cc1 (stereo not drawn) | – | – | – | – | – | – | · | · | ·
O=C(CN(C(=O)CSc1nnc(COc2ccccc2)o1)c1ccc(F)cc1)NC1CCCCC1 | 3.2 | – | – | – | – | – | – | – | –
O=C(COC(=O)c1ccc2c(c1)OCO2)c1cccc([N+](=O)[O-])c1 | · | · | · | – | · | · | · | · | ·
COc1cc(C(=O)Oc2cccc(C(=S)N3CCOCC3)c2)cc(OC)c1OC | · | · | · | – | · | · | · | · | ·
CC1(C)Cc2c(C#N)c(NC3CCCCC3)nc(-c3ccco3)c2CO1 | 3.42 | – | – | – | – | – | 8368 | – | –
C=CCNc1nc(-c2ccccc2)nc(-n2ccnc2)n1 | 8.7 | – | – | – | – | – | 22092 | – | +
O=C(Cn1c(CN2CCCCC2)nc2ccccc2c1=O)NCc1ccco1 | – | – | – | – | – | – | · | · | ·
CC(C)(C)n1ncc2c(=O)n(CC(=O)Nc3ccccc3)cnc21 | · | – | – | – | – | – | · | · | ·
COc1ccc(/C=N/O)cc1COc1ccc(NC(C)=O)cc1 | 4.68 | – | – | – | – | – | 6740 | – | +
Cn1nc(-c2ccc(C(=O)Nc3cccnc3)cc2)c2ccccc2c1=O | – | – | – | · | – | – | · | · | ·
CCOC(=O)CSc1nc2ccccc2c(=O)n1Cc1ccco1 | · | – | – | – | – | – | · | · | ·
O=C(O)CCNC(=O)c1ccc(Br)o1 | – | – | – | – | – | – | · | · | ·
NC1=NC(=O)C(CC(=O)Nc2ccccc2C(F)(F)F)S1 (stereo not drawn) | · | · | · | – | · | · | · | · | ·
SMILES | D1 allo mod | RORA act | M1 ag | HePTP inhibitor | SF1 activator | M1 antagonist | D1 PAM confirm | D1 ag no DA | Isoprot counter
Cc1ccc(-c2nnc3n2N=C(c2ccccc2Br)CS3)cc1 | 16 | – | – | – | – | – | 15256 | – | +
O=C1CC(c2ccc(F)cc2)Sc2ccccc2N1 (stereo not drawn) | 28 | – | – | · | – | – | 22156 | – | +
CC(C)Cc1nc(N2CCOCC2)c(C#N)c2c1COC(C)(C)C2 | · | – | – | – | – | – | · | · | ·
O=C(Nc1ccccc1C(F)(F)F)N1CCN(c2ccc3nnc(-c4ccc(F)cc4)n3n2)CC1 | 3.91 | – | – | – | – | – | 7116 | – | +
CCOC(=O)c1cc2c(=O)n3ccccc3nc2n(CCCOC)c1=NC(=O)c1cccnc1 | 3.76 | – | – | – | – | – | 9344 | – | –
CCCCn1c(CN2CCN(C(=O)OCC)CC2)nc2c1c(=O)n(C)c(=O)n2C | – | – | – | – | – | – | · | · | ·
COc1ccc(CCNS(=O)(=O)c2ccc3c(c2)OCCO3)cc1OC | 5.17 | – | – | – | – | – | 11256 | – | –
CCOc1cccc(C(=O)Nc2nc(-c3ccc(F)cc3F)cs2)c1 | · | · | · | – | · | · | · | · | ·
Nc1nc(SCC(=O)c2ccc(Oc3ccccc3)cc2)n[nH]1 | – | – | – | – | – | – | · | · | ·
O=C(/C=C/c1ccco1)Nc1cc(Cl)cc(Cl)c1 | · | · | · | – | · | · | · | · | ·
COc1sc(SC)cc1/C=N/NC(=O)C(NC(=O)c1ccccc1)c1n[nH]c(=O)c2ccccc12 (stereo not drawn) | · | · | · | – | · | · | · | · | ·
CCc1cc(=O)oc2cc3oc(C)c(C)c3cc12 | 4.5 | – | – | – | – | – | – | – | –
CCOc1cc2c(C#N)c(N3CCOCC3)nc(N)c2c(N)n1 | 12.5 | – | – | – | – | – | 11932 | – | +
CCOc1ccccc1C(=O)N1CCN(c2cccc(Cl)c2)CC1 | 5.6 | – | – | – | – | – | 10528 | – | +
Oc1ccccc1C=Nc1ccc2c(c1)ncn2CCn1cnc2cc(N=Cc3ccccc3O)ccc21 | · | · | · | – | · | · | · | · | ·
COc1cc2c(cc1OC)-c1cc(OCCN3CCOCC3)nc(=O)n1CC2 | – | – | – | – | – | – | · | · | ·
CC(=O)OCC1OC(n2ccc(=O)[nH]c2=O)C(O)C1O (stereo not drawn) | – | – | – | – | – | – | · | · | ·
COc1ccc(CCNS(=O)(=O)c2cccc(F)c2)cc1OC | 8.13 | – | – | – | – | – | 11924 | · | +
COc1ccccc1-n1c(=O)[nH]c2c(C(N)=O)nc(CC(C)C)nc21 | 5.9 | – | – | – | – | – | 9424 | – | –
CN(C)c1ccc(C2Nc3ccccc3NC3=C2C(=O)CC(c2ccccc2)C3)cc1 (stereo not drawn) | · | · | · | – | · | · | · | · | ·
O=C(Nc1ccccc1)N(Cc1ccc2c(c1)OCO2)Cc1nc2ccccc2c(=O)[nH]1 | – | – | – | – | – | – | · | · | ·
CC(=O)N1CCN(c2nc(CC(C)C)c3c(c2C#N)CCC3)CC1 | 17.6 | – | – | – | – | – | 22940 | – | +
CCOC(=O)C1CCCN(c2nc3ccccc3nc2C(C#N)C(=O)OCC)C1 (stereo not drawn) | 2.95 | – | – | – | – | – | 8656 | – | –
